Test system: U2OS
Test: Multiplex assay against U2OS
Format: toxicity, cell-based
Conditions: human
Outline: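 Live cells were stained at seeding with Hoechst33342, BioTracker Green Microtubule Cytoskeleton Dye, MitoTracker Red and Annexin V Alexa Fluor 680. Following compound addition, they were imaged on a CQ1 microscope at 37°C and 5% CO2 and gated by CellPathfinder machine learning into Hoechst high-intensity objects or normal cells, with normal cells split into healthy, pyknosed or fragmented nuclei and pyknosed cells into mitotic or apoptotic. Tubulin, mitochondrial-mass and membrane-permeability phenotypes are per cents of healthy-nucleus cells.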

[1] = 12 h, 1 µM, compound concentration 1 uM, replicate 1
[2] = 12 h, 1 µM, compound concentration 1 uM, replicate 2
[3] = 12 h, 10 µM, compound concentration 10 uM, replicate 1
[4] = 12 h, 10 µM, compound concentration 10 uM, replicate 2
[5] = 24 h, 1 µM, compound concentration 1 uM, replicate 1
[6] = 24 h, 1 µM, compound concentration 1 uM, replicate 2
[7] = 24 h, 10 µM, compound concentration 10 uM, replicate 1
[8] = 24 h, 10 µM, compound concentration 10 uM, replicate 2

SMILES: CNC(=O)c1cc(Oc2ccc(NC(=O)Nc3cc(C(C)(C)C)nn3-c3ccc4ncccc4c3)c(F)c2)ccn1 [REBASTINIB]
- Population Apoptotic (%) [1]: 46%
- Population Fragmented Nuclei (%) [1]: 3%
- Population Healthy Nuclei (%) [1]: 88%
- Population Hoechst High Intensity Objects (%) [1]: 3%
- Population Membrane Permeable-Phenotype (%) [1]: 16%
- Population Mitochondria Different-Phenotype (%) [1]: 15%
- Population Mitotic Cells (%) [1]: 53%
- Population Normal (%) [1]: 96%
- Population Pyknosed Nuclei (%) [1]: 7%
- Population Tubulin-Different-Phenotype (%) [1]: 13%
- Total Cell Count [1]: 164
- Population Apoptotic (%) [2]: 0%
- Population Fragmented Nuclei (%) [2]: 10%
- Population Healthy Nuclei (%) [2]: 87%
- Population Hoechst High Intensity Objects (%) [2]: 7%
- Population Membrane Permeable-Phenotype (%) [2]: 17%
- Population Mitochondria Different-Phenotype (%) [2]: 31%
- Population Mitotic Cells (%) [2]: 100%
- Population Normal (%) [2]: 92%
- Population Pyknosed Nuclei (%) [2]: 1%
- Population Tubulin-Different-Phenotype (%) [2]: 35%
- Total Cell Count [2]: 113
- Population Apoptotic (%) [3]: 50%
- Population Fragmented Nuclei (%) [3]: 16%
- Population Healthy Nuclei (%) [3]: 63%
- Population Hoechst High Intensity Objects (%) [3]: 6%
- Population Membrane Permeable-Phenotype (%) [3]: 30%
- Population Mitochondria Different-Phenotype (%) [3]: 54%
- Population Mitotic Cells (%) [3]: 50%
- Population Normal (%) [3]: 93%
- Population Pyknosed Nuclei (%) [3]: 20%
- Population Tubulin-Different-Phenotype (%) [3]: 96%
- Total Cell Count [3]: 196
- Population Apoptotic (%) [4]: 46%
- Population Fragmented Nuclei (%) [4]: 8%
- Population Healthy Nuclei (%) [4]: 72%
- Population Hoechst High Intensity Objects (%) [4]: 11%
- Population Membrane Permeable-Phenotype (%) [4]: 18%
- Population Mitochondria Different-Phenotype (%) [4]: 52%
- Population Mitotic Cells (%) [4]: 53%
- Population Normal (%) [4]: 88%
- Population Pyknosed Nuclei (%) [4]: 18%
- Population Tubulin-Different-Phenotype (%) [4]: 98%
- Total Cell Count [4]: 111
- Population Apoptotic (%) [5]: 25%
- Population Fragmented Nuclei (%) [5]: 6%
- Population Healthy Nuclei (%) [5]: 84%
- Population Hoechst High Intensity Objects (%) [5]: 2%
- Population Membrane Permeable-Phenotype (%) [5]: 12%
- Population Mitochondria Different-Phenotype (%) [5]: 28%
- Population Mitotic Cells (%) [5]: 75%
- Population Normal (%) [5]: 97%
- Population Pyknosed Nuclei (%) [5]: 9%
- Population Tubulin-Different-Phenotype (%) [5]: 13%
- Total Cell Count [5]: 218
- Population Apoptotic (%) [6]: 44%
- Population Fragmented Nuclei (%) [6]: 13%
- Population Healthy Nuclei (%) [6]: 79%
- Population Hoechst High Intensity Objects (%) [6]: 13%
- Population Membrane Permeable-Phenotype (%) [6]: 14%
- Population Mitochondria Different-Phenotype (%) [6]: 26%
- Population Mitotic Cells (%) [6]: 55%
- Population Normal (%) [6]: 86%
- Population Pyknosed Nuclei (%) [6]: 7%
- Population Tubulin-Different-Phenotype (%) [6]: 35%
- Total Cell Count [6]: 126
- Population Apoptotic (%) [7]: 75%
- Population Fragmented Nuclei (%) [7]: 17%
- Population Healthy Nuclei (%) [7]: 50%
- Population Hoechst High Intensity Objects (%) [7]: 18%
- Population Membrane Permeable-Phenotype (%) [7]: 33%
- Population Mitochondria Different-Phenotype (%) [7]: 91%
- Population Mitotic Cells (%) [7]: 24%
- Population Normal (%) [7]: 81%
- Population Pyknosed Nuclei (%) [7]: 31%
- Population Tubulin-Different-Phenotype (%) [7]: 94%
- Total Cell Count [7]: 227
- Population Apoptotic (%) [8]: 64%
- Population Fragmented Nuclei (%) [8]: 15%
- Population Healthy Nuclei (%) [8]: 59%
- Population Hoechst High Intensity Objects (%) [8]: 17%
- Population Membrane Permeable-Phenotype (%) [8]: 30%
- Population Mitochondria Different-Phenotype (%) [8]: 87%
- Population Mitotic Cells (%) [8]: 35%
- Population Normal (%) [8]: 82%
- Population Pyknosed Nuclei (%) [8]: 25%
- Population Tubulin-Different-Phenotype (%) [8]: 97%
- Total Cell Count [8]: 141
